Measured values pooled from the literature.
Compare with care: the assays were run in different laboratories. Converted amounts (≈) assume the structure as drawn.
Organism: Streptococcus pneumoniae

Compound | test | system | setting | endpoint | value
O=c1[nH]cc(F)c(=O)[nH]1 | microbial killing, broth dilution |  | 48 h | MBC | 0.25 µg/mL (≈ 1.92 µM)
O=C(O)CN1C(=O)/C(=C/c2ccc(-c3ccc(N(c4ccccc4)c4ccccc4)cc3)cc2)SC1=S | microbial killing, broth dilution | ATCC49619 |  | MBC | 500 µg/mL (≈ 957 µM)
CN(C)[C@@H]1C(O)=C(C(N)=O)C(=O)[C@@]2(O)C(O)=C3C(=O)c4c(cc5ccc(-c6cccnc6)cc5c4O)C[C@H]3C[C@@H]12 | microbial growth, broth dilution | ATCC49619 |  | MIC | 32 µg/mL (≈ 59.1 µM)
CC[C@H]1OC(=O)[C@H](C)[C@@H](O[C@H]2C[C@@](C)(OC)[C@@H](O)[C@H](C)O2)[C@H](C)[C@@H](O[C@@H]2O[C@H](C)C[C@H](N(C)C)[C@H]2O)[C@](C)(OC)C[C@@H](C)C(=O)[C@H](C)[C@@H](O)[C@]1(C)O | microbial growth |  |  | MIC90 | 256 µg/mL (≈ 342 µM)
O=C(O)CN1C(=O)/C(=C/c2c3ccccc3c(-c3ccc(N(c4ccccc4)c4ccccc4)cc3)c3ccccc23)NC1=S | microbial killing, broth dilution | ATCC49619 |  | MBC | > 1000 µg/mL
CN(C)c1cc(CNCC(C)(C)C)c(O)c2c1C[C@H]1C[C@H]3[C@H](N(C)C)C(O)=C(C(N)=O)C(=O)[C@@]3(O)C(O)=C1C2=O | microbial growth | 157E |  | MIC | < 0.06 µg/mL
COc1cc(Cc2cnc(N)nc2N)cc(OC)c1OC | microbial killing, broth dilution |  | 48 h | MBC | 0.25 µg/mL (≈ 0.861 µM)
CN(C)c1ccc(-c2ccc3cc4c(c(O)c3c2)C(=O)C2=C(O)[C@]3(O)C(=O)C(C(N)=O)=C(O)[C@@H](N(C)C)[C@@H]3C[C@@H]2C4)cc1 | microbial growth, broth dilution | ATCC49619 |  | MIC | 32 µg/mL (≈ 54.8 µM)
